Compounds with a hit are over-represented: about 1.8% of the library has one in this group of screens.
Jurkat NFkB inh: inhibitors of the PMA/ionomycin-induced NF-kB reporter in Jurkat cells | inhibition, % at 4 µM | hit rate 0.53% among 330,000 | PMA/ionomycin-induced NF-kB luciferase reporter, luminescence; in the data active = inhibition above about 50%
Gli-Sufu antag: blocks Gli-Sufu signaling in a luciferase reporter | Sufu-KO-LIGHT fibroblasts, Gli luciferase reporter luminescence | inhibition, % at 5 µM | hit rate 0.74% among 340,000;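 active = inhibition above about 55%, limit read from the data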;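 note: 0% = DMSO-treated cells and 100% = wells with medium but no cells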
iPSC survival up: increases survival of single human iPS cells; AID 602274; hiPSC single-cell survival, ATPlite luminescence; 100% = ROCK inhibitor wells, 0% = DMSO; hit rate 0.044% among 360,000; survival enhancement, % at 20 µM; in the data active = survival enhancement above about 18%;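 note: cells exposed to compounds for 16 hours before the ATP read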
H9c2 TAG inh: triacylglycerol accumulation inhibition | H9c2 cells, Nile Red lipid (TAG) fluorescence; cells loaded with 200 µM oleic acid | inhibition, % at 12.5 µM | hit rate 0.66% among 230,000 | AID 651582;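 active = pattern-corrected inhibition of lipid staining of at least 50% with the nuclear-stain viability signal not falling by more than 50%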;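 note: 0% = DMSO wells and 100% = triacsin C control wells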
Lipid droplet: hepatic lipid droplet formation modulation; AML12 mouse hepatocytes, oleate lipid droplets, BODIPY imaging; hit rate 0.4% among 240,000; inhibition, % at 6.5 µM; AID 1656;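 active = lipid droplet intensity inhibited by at least 50%, with more than 500 cells counted; inconclusive = wells with under 300 cells, treated as cytotoxic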
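material = mouse AML12 hepatocyte cell line, fixed after treatment | also added = 100 µM oleic acid challenge | doses = compound at 6.5 µM only | schedule = overnight exposure | technique = Image-based BODIPY and DAPI two-channel analysis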
697 NFkB inh: lowers PMA/ionomycin-induced NF-kB signal in 697 B cells; 697 B-cell NF-kB luciferase reporter, 16 h; inhibition, % at 4 µM; hit rate 0.33% among 330,000; AID 435022; in the data active = inhibition above about 35%
Jurkat NFkB conf: lowers PMA/ionomycin-induced NF-kB signal in Jurkat cells | shares compounds with Jurkat NFkB inh | Jurkat NF-kB luciferase, 16 h | inhibition, % at 4 µM | hit rate 27% among 2,700 | AID 435020;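 active = inhibition reaching about 45% at 4 µM in either replicate, limit read from the data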;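 note: plate controls were PMA/ionomycin stimulated DMSO wells for no effect and unstimulated DMSO wells for full effect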
TAG conf: confirmation of triacylglycerol accumulation inhibitors; shares compounds with H9c2 TAG inh; H9c2 lipid accumulation, Nile Red fluorescence; cells loaded with 200 µM oleic acid; inhibition, % at 12.5 µM; hit rate 71% among 990; AID 651629;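 active = mean inhibition across replicates of 40% or more; inactive = mean inhibition below 40%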;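 note: plate controls were DMSO only wells for no effect and Triacsin C treated wells for full effect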
The depositor's hits bear a star; ? = inconclusive; nt = no result shown.

SMILES	Jurkat NFkB inh	Gli-Sufu antag	iPSC survival up	H9c2 TAG inh	Lipid droplet	697 NFkB inh	Jurkat NFkB conf	TAG conf
Cc1ccc(/C=N/NC(=O)c2c(C)nc3ccc(Br)cn23)cc1	50*	45	-1	56*	-188	10	53*	58*
COc1ccc(OC)c(NS(=O)(=O)c2ccc(N3CCCC3=O)cc2)c1	55*	45	-1	57*	nt	1	55*	42*
O=C(Nc1ccncc1)C1CCCN(S(=O)(=O)c2cccc3cccnc23)C1 (stereo not drawn)	63*	-7	0	60*	-5	-84	48	41*
CCCCCCCN1C/C=C\C(c2ccc(OC)cc2)N(Cc2ccc(F)cc2)C(=O)[C@H]1Cc1ccccc1 (stereo partly drawn)	14	14	-1	-1	19	10	nt	nt
CN(C)CCNC(=O)C(=O)Nc1ccc2c(c1)N(S(=O)(=O)c1cccs1)CCC2	65*	1	0	54*	nt	9	14	54*
CCOC(=O)c1csc(-c2snnc2C)n1	-22	42	1	-7	2	-4	nt	nt
CCC1Sc2ccc(S(=O)(=O)CCC(=O)NCc3ccc(C)o3)cc2NC1=O (stereo not drawn)	21	5	0	nt	-29	2	nt	nt
COc1ccc([C@H]2CC(=O)C=C(c3ccc(OC)cc3OC)C2)cc1	58*	7	-2	52*	nt	-49	48*	81*
CN(C)c1ccc(C(C(=O)NC2CCCCC2)N(Cc2ccco2)C(=O)c2snc(C(N)=O)c2N)cc1 (stereo not drawn)	8	-5	0	nt	3	27	nt	nt
O=C(CSc1nc2ccccc2c(=O)n1-c1ccc(F)cc1)NC1CCS(=O)(=O)C1 (stereo not drawn)	-19	-7	0	-2	nt	0	nt	nt
Cc1cc(N2CCN(Cc3cn(C)nc3-c3cccc(Cl)c3)CC2)cc(C)n1	62*	10	0	71*	-17	-23	5	77*
COc1ccc(OCC(=O)Nc2ccc(C)cc2)cc1	-9	8	-3	nt	1	23	nt	nt
Cc1cc(C)cc(-n2ncc3c2CCCC3NC(=O)c2cc(C)n(C)n2)c1 (stereo not drawn)	-16	-32	-1	nt	43	-13	nt	nt
Cc1ccc([N+](=O)[O-])cc1-c1ccc(/C=N/NC(=O)c2cc3c(ccc4ccccc43)o2)o1	9	1	2	nt	-2	20	nt	nt
Cc1cc(N2CCN(Cc3cn(C)nc3-c3ccccc3F)CC2)cc(C)n1	69*	-12	0	74*	-66	-24	-8	84*
O=C(COC(=O)COc1ccccc1Cc1ccccc1)Nc1cccnc1Cl	8	-8	0	nt	-10	6	nt	nt
CC(C)c1ccc(C2C3=C(COC3=O)Nc3cc4c(cc32)OCO4)cc1 (stereo not drawn)	70*	47	-1	54*	?	11	2	39
COc1ccc(CCNC(=O)c2ccc(Br)o2)cc1Br	nt	nt	1	nt	nt	nt	nt	nt
CCOCCOC(=O)c1[nH]c2c(c1C)C(=O)CC(c1cccs1)C2 (stereo not drawn)	75*	31	0	53*	?	16	46	50*
COCCCNC(=O)C(=O)Nc1ccc2c(c1)N(S(=O)(=O)c1cccs1)CCC2	62*	20	-1	54*	nt	-3	57*	61*
CCOC(=O)C(=O)N1CCC(C(=O)OC)CC1	-10	2	1	-8	-1	22	nt	nt
CC(C)CC(=O)Nc1ccc2nn(-c3ccccc3)nc2c1	-183	-103	-2	nt	-5	-158	-112	nt
COc1ccccc1NC(=O)C(=O)N/N=C(\C)CC(=O)Nc1ccccn1	-1	nt	1	nt	2	-5	nt	nt
Cc1ccccc1NS(=O)(=O)c1ccc(N2CCCC2=O)cc1	54*	0	-2	58*	nt	-83	48	30

Compound activity: PubChem, Sanford-Burnham Center for Chemical Genomics
